High-throughput results (PubChem)
A selection: hits, their analogues and other compounds. The true share with any hit is near 4.8%.
CSC inhib = cancer stem cell viability inhibitors, primary screen, luminescence; inhibition, % at 7.5 µM; hit rate 1.1% among 300,000; cancer stem cell-like cells viability; in the data active means inhibition above about 75%; tested in HMLE shEcad cells
T cruzi inh = inhibitors of intracellular T. cruzi growth, primary screen, luminescence, NIH3T3 host cells. T. cruzi beta-gal in NIH3T3, 90 h. inhibition, % (concentration not given with the values). hit rate 1.4% among 300,000;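 active means mean inhibition across valid replicates above about 55%, limit read from the data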;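 further: signal also drops with host cell toxicity which is not excluded here; 0% = plate median of DMSO wells and 100% = zero luminescence signal; higher percent means less beta-gal luminescence so fewer parasites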
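System: NIH/3T3 fibroblasts plus reporter T. cruzi. Medium: DMEM plus 2% FBS. Probe or stimulus: 5000 reporter trypomastigotes per well. Compound: single 50 nL compound addition per well in DMSO. Incubation: co-culture of at least 90 h after 3 h attachment. Detection: GalScreen β-gal luminescence, detergent lysis, 60 min. Evaluation: parasite load inhibition, %.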
Beta cell apopt = inhibitors of cytokine-induced beta cell apoptosis, primary screen, luminescence; hit rate 0.8% among 300,000; INS-1E cytokine-induced death, ATP luminescence, 48 h; percent of positive-control rescue, neutral wells zero; protection from apoptosis, % (concentration not given with the values);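 active means Every replicate reaches about 75%, or at least half do and their mean reaches it too, limit read from the data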;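 further: 0% = cytokine-treated negative control wells and 100% = positive control rescue; higher means more ATP so stronger rescue from cytokine killing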
Mot1-301 SUMO = yeast Mot1-301 growth rescue at high temperature, primary screen, SUMOylation pathway inhibitor project, S. cerevisiae, ATP luminescence, 38.5C | S. cerevisiae Mot1-301 growth rescue; percent above DMSO median, 100 means doubled | growth rescue, % at 18.8 µM | hit rate 1% among 320,000 | AID 2716, 2010;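 active means every valid replicate shows activation above 250% relative to neutral control wells; inactive means the rest, any valid replicate at or below 250%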;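 further: OY570 slx delta 5 strain wells were the positive control but not used for scaling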
Efflux pump mplx = inhibitors of Candida efflux pumps in yeast, primary screen, S. cerevisiae, Nile Red, multiplex; S. cerevisiae Candida pump triplex; inhibition, % at 10 µM; hit rate 0.44% among 330,000;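 active means plate passing quality check with inhibition over a set limit, or well fluorescence over plate mean plus 4 SD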;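 further: Nile Red retained in pooled yeast measured as flow cytometry median fluorescence; 0% = buffer negative control and 100% = Enniatin B positive control; higher means more Nile Red kept so more efflux inhibition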
WT yeast gro inh = growth inhibition of WT strain, primary screen, mitochondrial fusion inhibitor project, WT and mutant strains, chemical genetic; hit rate 2.1% among 190,000; inhibition, % at 10 µM; mitochondrial fusion phenotypic screen; in the data active means inhibition above about 58%; tested in S. cerevisiae
Yeast Mot1 SUMO = growth restoration of Mot1-301 yeast on galactose, dose response, SUMO pathway inhibitor project, whole organism, S. cerevisiae, ATP luminescence, cherry-picked samples; shares compounds with Mot1-301 SUMO; S. cerevisiae Mot1-301 galactose growth, 24 h; -100 = growth of slx-deleted rescue strain; growth activity, percent, % at 42 µM; 2,300 tested, under 10 active; AID 493004, 2010;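 active means Signal drops as the depositor expects, and the fitted half-maximal dose is no more than ten times the top valid tested dose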;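 further: more negative values mean stronger growth rescue toward the control strain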
An asterisk follows results filed as active; nt = no result shown; + = active, no number.

SMILES | CSC inhib | T cruzi inh | Beta cell apopt | Mot1-301 SUMO | Efflux pump mplx | WT yeast gro inh | Yeast Mot1 SUMO
CC1CC(C)(C)NC(=S)N1CC(=O)NCc1ccc(F)cc1 (stereo not given) | -3.5 | -15.7 | 5.3 | 835.2* | 0.0 | -4.9 | 0.2
CCN(CC)CC(=O)Nc1ccc(Oc2ccc(NC(=O)CN(CC)CC)cc2)cc1 | -2.7 | 30.1 | nt | 371.2* | 0.0 | -11.6 | 0.6
CCOc1ccc2nc(C(C)O)[nH]c2c1 (stereo not given) | 7.0 | -12.6 | -1.7 | + | -0.1 | -6.7 | 1.1
COc1ccccc1-c1nnc(SCC(=O)NC2CCS(=O)(=O)C2)n1N (stereo not given) | -6.9 | -10.3 | -3.9 | + | 0.3 | -2.9 | 0.2
CC(c1ccccn1)N(CCN(C)C)C(=S)Nc1cccc(F)c1 (stereo not given) | -6.3 | -15.1 | -6.3 | 435.6* | 0.4 | nt | 0.2
CCC(C)(C)NC(=O)C(c1ccc(C)cc1)N(CCN1CCOCC1)C(=O)CNC(=O)c1cccs1 (stereo not given) | -14.3 | 14.9 | -8.9 | -10.9 | 0.0 | -1.7 | nt
O=C1C(Cc2ccccc2)Nc2ncnc(N3CCOCC3)c2N1Cc1ccc(Cl)cc1 (stereo not given) | -10.9 | 15.3 | nt | 3.9 | 0.0 | nt | nt
O=C(O)c1c(C(=O)O)c(-c2ccc(Br)cc2)n2c1CSC2 | -17.9 | -20.6 | -0.3 | 0.3 | -0.1 | nt | nt
O=C(c1cc(COc2ccc(F)cc2Cl)on1)N1CCSCC1 | -2.4 | 14.0 | -2.2 | -2.1 | -0.1 | nt | nt
CCCCCCOc1ccc(N2C(=O)CC(N3CCC(C(=O)OCC)CC3)C2=O)cc1 (stereo not given) | 15.8 | 0.6 | -2.4 | 552.9* | 0.0 | 3.1 | 0.0
C=CCn1c(CCC)nc2ccccc21 | -13.4 | -11.9 | -2.1 | 633.7* | 0.0 | 4.7 | 0.0
COc1ccc(C2=NOC(C)(c3nnc(-c4ccccc4)o3)C2)cc1 (stereo not given) | -1.7 | 23.0 | -9.9 | -3.6 | 0.0 | nt | nt
C=CCN1C(=O)/C(=C\c2cccc(OC(=O)c3ccco3)c2)SC1=S | 1.3 | -1.4 | nt | 3.8 | -0.1 | nt | nt
COc1ccccc1C(=O)NC(=O)COC(=O)Cc1ccccc1[N+](=O)[O-] | -11.5 | -1.7 | -0.3 | 616.6* | 0.0 | nt | -0.8
Nc1ncnc2c1C(c1ccccc1)c1c(ccc3ccccc13)O2 (stereo not given) | nt | nt | 0.1 | 47.3 | 0.2 | nt | nt
CCc1ccc(N2C(=O)CC(N3CCC(C(=O)OC)CC3)C2=O)cc1 (stereo not given) | 27.0 | -12.3 | -6.4 | 490.7* | 0.2 | -8.8 | -0.6
COc1ccc(-c2csc(NS(=O)(=O)c3ccc([N+](=O)[O-])cc3)n2)cc1 | -12.6 | 28.7 | 3.3 | -3.0 | -0.7 | 20.4 | nt
Cc1ccc(C(=O)/C=C/c2ccc3ncccc3c2)cc1 | 27.1 | -11.1 | -2.9 | -17.9 | -0.1 | nt | nt
COc1ccccc1C(=O)NCC(=O)NCC1(N2CCCCC2)CCCCC1 | -1.9 | -23.5 | 2.7 | 27.2 | 0.2 | nt | nt
NC(=O)c1nsc(C(=O)N(Cc2ccc(F)cc2)C(C(=O)NC2CCCC2)c2ccco2)c1N (stereo not given) | 4.6 | -7.8 | 2.6 | 875.8* | -0.5 | nt | 0.4
COc1ccc(C(C)=O)cc1CN(c1ccccc1OC)S(=O)(=O)c1cccs1 | -12.3 | 18.2 | -9.5 | 369.9* | 0.1 | nt | 0.1
Cc1ccc(NC(=O)CN2C(=O)COc3ccc(S(=O)(=O)N4CCOCC4)cc32)cc1F | -6.7 | -0.1 | -5.0 | 499.9* | -0.1 | nt | 0.3
N#C/C(=C\c1cn(-c2ccccc2)nc1-c1cccnc1)c1nnc2n1CCCCC2 | -7.2 | 0.1 | -2.5 | 396.9* | 0.2 | 7.0 | -0.2
CCc1ccc(C(=O)OCC(=O)N(CCOC)c2c(N)n(Cc3ccccc3)c(=O)[nH]c2=O)cc1 | 1.0 | -2.3 | -4.0 | -2.1 | -0.1 | nt | nt
